A selection: hits, their analogues and other compounds. The true share with any hit is near 4.6%.
p47phox inh: blocks human p47phox regulatory protein of NADPH oxidases; p47phox/p22phox peptide binding, fluorescence polarization, 2 h; inhibition, % at 24.7 µM; 0.53% of 220,000 active; P14598;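 active = inhibition above about 30%, limit read from the data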;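 note: 0% = p47phox with labelled peptide and 100% = labelled peptide alone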
Hck Nef HTS: blocks Nef-activated human Hck kinase. P08631. Recombinant Hck-YEEI plus Nef, Z-Lyte FRET kinase assay. inhibition, % at 20 µM. 0.68% of 220,000 active;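 active = Hck-Nef kinase inhibition above about 50%, limit read from the data; inactive = inhibition below that limit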;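 note: 0% = DMSO with Hck plus Nef and 100% = Hck alone without Nef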
Target sequence (P08631 whole entry, looked up): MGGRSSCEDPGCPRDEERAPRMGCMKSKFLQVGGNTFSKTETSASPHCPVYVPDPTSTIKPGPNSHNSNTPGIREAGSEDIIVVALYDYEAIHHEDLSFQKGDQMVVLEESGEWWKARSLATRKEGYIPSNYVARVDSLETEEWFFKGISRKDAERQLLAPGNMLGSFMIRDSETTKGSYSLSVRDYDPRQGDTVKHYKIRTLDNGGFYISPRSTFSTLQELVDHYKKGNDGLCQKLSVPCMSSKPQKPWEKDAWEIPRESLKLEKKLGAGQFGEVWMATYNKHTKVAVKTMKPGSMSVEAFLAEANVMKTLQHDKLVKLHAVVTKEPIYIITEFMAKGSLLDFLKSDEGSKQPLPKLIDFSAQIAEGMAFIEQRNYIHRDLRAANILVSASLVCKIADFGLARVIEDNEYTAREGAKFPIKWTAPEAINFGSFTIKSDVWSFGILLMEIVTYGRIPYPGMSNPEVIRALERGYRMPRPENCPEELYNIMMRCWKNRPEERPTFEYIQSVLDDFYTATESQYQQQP
Arbovirus anti: arbovirus infection inhibition. arbovirus infection cell-based antiviral screen. inhibition, % at 10 µM. 0.37% of 200,000 active. AID 1251; in the data active = inhibition above about 30%
WT yeast gro inh: growth inhibition of WT yeast, mitochondrial fusion screen; 2.1% of 190,000 active; AID 1362; inhibition, % at 10 µM; mitochondrial fusion phenotypic screen, WT strain; in the data active = inhibition above about 58%; tested in S. cerevisiae
RAM network inh: inhibitors of the yeast RAM network; S. cerevisiae dse1pr::URA3 reporter, 5-FOA growth OD615, 2 d; analog-sensitive cbk1-as2 kinase mutant strain; 1.8% of 190,000 active; AID 868; inhibition, % at 50 µM;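 active = inhibition above a set limit, 3 SD over mean compound inhibition, cut at about 8.4% in these data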;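 note: 0% = DMSO-only wells with no growth and 100% = 10 µM 1-NA-PP1 full growth; inhibition rescues growth on 5-FOA so higher OD means more RAM inhibition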
Biofilm kill mix: mixture kills Candida albicans biofilm cells. AID 1242. 0.02% of 120,000 active. inhibition, % at 7.6 µM. C. albicans biofilm persisters + clotrimazole, fluorescence viability; primary screen in compound mixtures of four per well;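 note: compounds exposed to preformed 24 h biofilms for 48 h; 0% = untreated biofilm control and 100% = clotrimazole plus chlorhexidine kill blank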
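Test system: C. albicans CAF4-2 wild-type biofilms; buffer or medium: RPMI/MOPS medium, pH 7.0; schedule: 24 h biofilm formation, then 48 h compound exposure, 37 °C; detection: Alamar Blue fluorescence; measure: percent inhibition of biofilm viability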
* marks the source's active call; other numbers are inactive results; . = not tested or not shown.

SMILES	p47phox inh	Hck Nef HTS	Arbovirus anti	WT yeast gro inh	RAM network inh	Biofilm kill mix
CCOC(=O)c1cn(-c2nc(-c3ccc(Cl)c(Cl)c3)cs2)c2c(F)c(N3CCOCC3)c(F)cc2c1=O	-2	7	-13	-24	9.7*	.
CC1CCCCN1c1nnc(NC(=O)c2cc(-c3ccc(Br)cc3)on2)s1 (centres undefined)	-175	22	42*	68*	3	.
CCN(CC)c1ccc2cc(S(=O)(=O)c3ccc(C)cc3)c(=O)oc2c1	-9	20	7	24	3	8
CCNC(=O)NCCc1c[nH]c2ccc(Cl)cc12	1	4	-6	18	2	.
c1ccc(-c2nnc3n2N=C(c2ccc4c(c2)OCO4)CS3)nc1	-8	1	-11	-1	9.2*	.
CCc1ccc2[nH]c(C(=O)Nc3ccc4c(c3)OCO4)cc2c1	-3	18	.	.	.	13
Cc1ccc2cc(CCNC(=O)CC(C)C)c(=O)[nH]c2c1	3	12	18	5	-1	.
COc1ccccc1C(=O)Oc1ccc(C(C)(C)C)cc1	-7	-19	6	.	2	.
COc1cc(-c2nnc(-c3ccc(N4CCOCC4)cc3)o2)cc(OC)c1OC	.	3	48*	4	2	.
Cc1oncc1-c1csc(-c2ccccc2Cl)n1	-5	0	0	14	9.5*	11
O=C(OCc1ccc2c(c1)OCO2)c1ccc(S(=O)(=O)N2CCCC2)cc1	-13	7	4	22	1	.
CC(C)(NC(=O)c1cc(Cl)c2ccccc2c1O)C(=O)O	-12	15	.	.	.	33
N=c1sccn1CC(=O)NC(c1ccccc1)c1ccccc1	-15	-20	11	-10	1	14
CCOC(=O)C1(CCCc2ccccc2)CCN(C(=O)CCN2CCCCC2=O)CC1	-6	17	7	7	4	29
O=C1NC(=S)S/C1=C\c1coc2ccccc2c1=O	-37	88*	11	-17	-1	27
CCC(=O)N1CCN(c2ccc(NC(=O)c3ccc([N+](=O)[O-])o3)cc2Cl)CC1	.	6	-21	66*	-1	8
O=C1/C(=C/c2cccnc2)CC/C1=C\c1cccnc1	-7	10	-6	3	0	10
Cn1cc(Br)c(C(=O)N2CCc3ccccc32)n1	-2	1	-2	-4	0	10
Clc1ccc(CSc2nnc(-c3ccncc3)o2)c(Cl)c1	1	0	-7	76*	2	.
CCOC(=O)N1CCN(C(=O)CCn2c(=S)[nH]c3ccsc3c2=O)CC1	13	29	10	9	4	13
CCOC(=O)CSc1nc2ccccc2c(=O)n1CC	-5	7	2	-7	0	.
C=CCNc1nc2ccccc2nc1NS(=O)(=O)c1cccs1	-8	2	5	-4	0	.
CCOC(=O)CNC(=O)Nc1cc(C(C)(C)C)nn1-c1ccccc1	7	-7	-3	-4	0	.
COc1ccc(OCC(O)CNCc2ccco2)cc1 (centres undefined)	-73	-8	8	72*	0	.
O=C(Cc1ccc(Cl)cc1)NNC(=O)Nc1cccc2ccccc12	60*	-1	-15	-3	1	.
SMILES	p47phox inh	Hck Nef HTS	Arbovirus anti	WT yeast gro inh	RAM network inh	Biofilm kill mix
CCCCCOc1ccc(CSc2n[nH]c(C)n2)cc1	-12	15	13	80*	0	0
Cc1ccc(Oc2cc(NC(=O)CCCn3nc([N+](=O)[O-])cc3C)cc([N+](=O)[O-])c2)cc1	-11	2	-16	37	9.5*	16
C/C(=N\OCC(=O)Nc1ccc(F)c(F)c1F)c1cc2ccccc2o1	-20	4	8	25	2	15
CC(/C=C1\SC(=S)N(NC(=O)c2ccc(O)cc2)C1=O)=C\c1ccccc1	-22	1	7	90*	3	12
O=C1c2ccccc2C(Nc2ccc(Cl)cn2)N1Cc1ccccc1 (centres undefined)	-3	4	2	71*	-1	.
COc1ccc(OC)c(C(=O)COC(=O)c2ccccc2O)c1	-27	0	-2	18	8.7*	.
CCC1Oc2ccc(C)cc2N(CC(=O)N(Cc2ccc(C)o2)C2CCCC2)C1=O (centres undefined)	-12	6	-19	65*	7	6
Cc1cc(OCCCCn2ccnc2)cc(C)c1Cl	4	5	-21	76*	1	13
COc1ccc(C2C=C(C34CC5CC(CC(C5)C3)C4)NC(=S)N2)cc1 (centres undefined)	-10	10	20	70*	1	7
CCCCn1c(N2CCC(Cc3ccccc3)CC2)nc2c1c(=O)[nH]c(=O)n2C	-14	1	-29	68*	1	.
CC(C)(C)C1=NN(C(=O)c2ccccc2)C(O)(C(C)(C)C)C1 (centres undefined)	-1	1	0	8	10*	.
CCOC(=O)C1=NNC2(c3ccc(Cl)cc3)C(=O)N(c3ccc(C)cc3)C(=O)C12 (centres undefined)	-6	1	-5	3	11*	13
COc1cc(Nc2ncnc(N)n2)cc(OC)c1OC	-1	48	.	.	.	15
N#Cc1cc2c(=O)n3ccccc3nc2n(Cc2cccnc2)c1=N	.	2	.	.	.	.
COc1ccc(-c2cc3nc(C)cc(N4CC(C)CC(C)C4)n3n2)cc1 (centres undefined)	0	8	0	70*	1	5
Cc1sc2nc(SCC(=O)C(C)(C)C)n(Cc3ccco3)c(=O)c2c1C	-7	-1	-8	23	3	.
Cc1cccc(C(=O)Nc2scc(CC(C)C)c2C(=O)O)c1	-6	4	65*	-8	6	8
COc1ccc(C(=O)C2CCCN(C(=O)CCc3scnc3C)C2)c(C)c1 (centres undefined)	-2	2	6	-1	0	15
O=C(/C=C/c1ccc(Br)o1)NC(c1ccccc1)c1ccccc1	-21	2	3	63*	4	8
Cc1ccc(-c2c(C(=O)NCc3ccc(F)cc3)oc(=O)c3ccccc23)cc1	-7	-1	12	62*	4	17
O=C1NC2(CCCCC2)C(=O)N1CCS(=O)(=O)Oc1ccc(Br)cc1	-5	23	-2	-1	8.8*	13
COc1ccccc1NC(=O)c1ccc(-c2ccc(Br)cc2)o1	-15	1	-18	8	11*	.
CCOC(=O)c1c(NC(=O)OC)sc(C(=O)N(C)C)c1C	6	1	-4	71*	-1	.
S=C(Nc1ccc(Cc2ccncc2)cc1)Nc1cccc(Cl)c1	-2	-12	-7	30	0	11
CCN(CCNC(=O)C1CCN(Cc2nc(-c3ccc(Cl)cc3)oc2C)CC1)c1ccccc1	-12	-1	-35	53	1	.
